Measured values from publication PMC11737066 (RSC Advances, 2025).

Assay: Parallel artificial membrane permeability assay
Assay type: in vitro ADME
Conditions: 24 h incubation at 37 °C; initial minus final donor and acceptor concentration
Procedure, shortened: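 Artificial membrane made of 1% (mass fraction) lecithin in dodecane, applied to hydrophobic PVDF filter donor wells. Test compound solution was added to the donor side, and the donor/acceptor sandwich was incubated 24 h at 37 °C. Donor and acceptor concentrations were taken from maximum absorbance (scan 190–400 nm). Membrane integrity was checked with brilliant cresyl blue and lucifer yellow.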

Compound | % of compound integrated in membrane
CCCCCCCCCCCC[N+](C)(C)Cc1ccccc1.[Br-] [BAB, dimethyldodecylbenzylammonium bromide] | ≈ 97%
CCCCCCCCCCCCCCCC[n+]1ccccc1 [CPC, cetylpyridinium chloride] | ≈ 97%
